Assay results from ChEMBL document CHEMBL1145082 (J Med Chem, 2003).

Legend:
[1] = molecular target: Cyclin-dependent kinase 2 (Homo sapiens, UniProt P24941); test: Inhibition of Cyclin-dependent kinase 2 (CDK2)
Outline: (§1)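 Reaction started with 30–150 ng kinase, run 1 h at 30 °C. Peptides captured on streptavidin plates and counted. IC50 from 6–10 concentrations; ≥3 experiments in duplicate; ± SEM.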

[2] = molecular target: MAP kinase-activated protein kinase 5 (Homo sapiens) (UniProt Q8IW41); test: Inhibition of human Protein kinase PRAK at 10 uM; design: scale not given: the % may be the effect or the level left
Outline: (§2)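 Outsourced selectivity panel. Each kinase phosphorylated its own peptide or protein substrate in the presence of 10 µM compound and 10 µM ATP, within the linear time range. Activity given as mean percent of control incubations from duplicate determinations.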

[3] = molecular target: T1, Protein kinase C gamma type (Homo sapiens, UniProt P05129); test: Inhibition of Protein kinase C gamma (PKC-gamma)
Outline: (§3)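 Recombinant human PKCα, PKCγ or PKCβII (5–10 mU) phosphorylating histone H1 (0.1 mg/mL) with 33P-ATP, total ATP 10 µM. Buffer 50 mM Hepes pH 7.4 with Triton X-100, CaCl2, Mg acetate, phosphatidylserine and diacylglycerol. Run 40 min at room temperature, stopped with phosphoric acid, then P30 filter counting. IC50 from 6–10 concentrations; ≥3 experiments in duplicate; ± SEM.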

[4] = molecular target: Protein kinase C beta type (Homo sapiens, UniProt P05771); test: Inhibition of Protein kinase C beta 2
Outline: as §3, with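 “counting.” for “counting. IC50 from 6–10 concentrations; ≥3 experiments in duplicate; ± SEM.”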

[5] = molecular target: Serine/threonine-protein kinase N2 (Homo sapiens) (UniProt Q16513); test: Inhibition of human protein kinase C-related protein kinase 2 (PRK2) at 10 uM; design: scale not given: the % may be the effect or the level left
Outline: (§4)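 Upstate kinase selectivity panel: each kinase phosphorylated its peptide or protein substrate with 10 µM compound present and 10 µM ATP. Reactions were linear with time. Activity is reported as the mean percentage of control incubations, from duplicate determinations.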

[6] = molecular target: Mitogen-activated protein kinase 9 (Homo sapiens) (UniProt P45984); test: Inhibition of human c-Jun N-terminal kinase 2-alpha 2 at 10 uM; design: scale not given: the % may be the effect or the level left; outline: as §4
[7] = molecular target: Ribosomal protein S6 kinase alpha-3 (Homo sapiens) (UniProt P51812); test: (§5) Inhibition of Ribosomal S6 kinase 3 at 10 uM; outline: as §2
[8] = species: Bos taurus; test: Inhibition of bovine Protein kinase A at 10 uM; design: scale not given: the % may be the effect or the level left; outline: as §2
[9] = molecular target: Tyrosine-protein kinase Lyn (Homo sapiens) (UniProt P07948); test: Inhibition of Protein tyrosine kinase Lyn at 10 uM; design: scale not given: the % may be the effect or the level left; outline: as §2
[10] = molecular target: Insulin-like growth factor 1 receptor (Homo sapiens) (UniProt P08069); test: Inhibition of Type 1 insulin like growth factor receptor at 10 uM; design: scale not given: the % may be the effect or the level left; outline: as §2
[11] = molecular target: Mitogen-activated protein kinase 8 (Homo sapiens) (UniProt P45983); test: Inhibition of human JNK1-alpha-1 at 10 uM; design: scale not given: the % may be the effect or the level left; outline: as §2
[12] = molecular target: Cyclin-dependent kinase 5/CDK5 activator 1 (Homo sapiens) (UniProt Q00535+Q15078); test: Inhibition of Cyclin-dependent kinase 5-p35nck5a at 10 uM; assay type: protein-complex assay; design: scale not given: the % may be the effect or the level left; outline: as §2
[13] = molecular target: Insulin receptor (Homo sapiens) (UniProt P06213); test: Inhibition of Insulin receptor at 10 uM; design: scale not given: the % may be the effect or the level left; outline: as §2
[14] = molecular target: Cyclin-dependent kinase 1 (Homo sapiens, UniProt P06493); test: Inhibition of Cyclin-dependent kinase 1; outline: as §1
[15] = molecular target: Platelet-derived growth factor receptor beta (Homo sapiens) (UniProt P09619); test: Inhibition of Platelet-derived growth factor receptor beta at 10 uM; design: scale not given: the % may be the effect or the level left; outline: as §2
[16] = molecular target: T1, Protein kinase C gamma type; test: Inhibition of human Protein kinase C gamma at 10 uM; design: scale not given: the % may be the effect or the level left; outline: as §2
[17] = molecular target: Ribosomal protein S6 kinase alpha-5 (Homo sapiens) (UniProt O75582); test: Inhibition of human MSK-1 kinase at 10 uM; design: scale not given: the % may be the effect or the level left; outline: as §2
[18] = molecular target: Tyrosine-protein kinase Fyn (Homo sapiens) (UniProt P06241); test: Inhibition of human Fyn tyrosine kinase at 10 uM; design: scale not given: the % may be the effect or the level left; outline: as §2
[19] = Inhibition of Vascular endothelial growth factor receptor 2; design: species or system Homo sapiens; outline: as §1
[20] = molecular target: Inhibitor of nuclear factor kappa-B kinase subunit beta (Homo sapiens) (UniProt O14920); test: Inhibition of I-kappa-B-kinase beta at 10 uM; design: scale not given: the % may be the effect or the level left; outline: as §2
[21] = molecular target: Mitogen-activated protein kinase 1 (Homo sapiens) (UniProt P28482); test: Inhibition of human Mitogen-activated protein kinase 1 at 10 uM; design: scale not given: the % may be the effect or the level left; outline: as §2
[22] = molecular target: Mitogen-activated protein kinase 8 (Homo sapiens) (UniProt P45983); test: Inhibition of human c-Jun N-terminal kinase 1-alpha 1 at 10 uM; design: scale not given: the % may be the effect or the level left; outline: as §4
[23] = molecular target: Ribosomal protein S6 kinase alpha-3 (Homo sapiens) (UniProt P51812); test: as §5; design: scale not given: the % may be the effect or the level left; outline: as §2
[24] = molecular target: Serine/threonine-protein kinase N2 (Homo sapiens) (UniProt Q16513); test: Inhibition of human Protein kinase C related kinase 2 (PRK2) at 10 uM; design: scale not given: the % may be the effect or the level left; outline: as §2

Chain of Ribosomal protein S6 kinase alpha-5 (Homo sapiens) (O75582 whole entry, looked up): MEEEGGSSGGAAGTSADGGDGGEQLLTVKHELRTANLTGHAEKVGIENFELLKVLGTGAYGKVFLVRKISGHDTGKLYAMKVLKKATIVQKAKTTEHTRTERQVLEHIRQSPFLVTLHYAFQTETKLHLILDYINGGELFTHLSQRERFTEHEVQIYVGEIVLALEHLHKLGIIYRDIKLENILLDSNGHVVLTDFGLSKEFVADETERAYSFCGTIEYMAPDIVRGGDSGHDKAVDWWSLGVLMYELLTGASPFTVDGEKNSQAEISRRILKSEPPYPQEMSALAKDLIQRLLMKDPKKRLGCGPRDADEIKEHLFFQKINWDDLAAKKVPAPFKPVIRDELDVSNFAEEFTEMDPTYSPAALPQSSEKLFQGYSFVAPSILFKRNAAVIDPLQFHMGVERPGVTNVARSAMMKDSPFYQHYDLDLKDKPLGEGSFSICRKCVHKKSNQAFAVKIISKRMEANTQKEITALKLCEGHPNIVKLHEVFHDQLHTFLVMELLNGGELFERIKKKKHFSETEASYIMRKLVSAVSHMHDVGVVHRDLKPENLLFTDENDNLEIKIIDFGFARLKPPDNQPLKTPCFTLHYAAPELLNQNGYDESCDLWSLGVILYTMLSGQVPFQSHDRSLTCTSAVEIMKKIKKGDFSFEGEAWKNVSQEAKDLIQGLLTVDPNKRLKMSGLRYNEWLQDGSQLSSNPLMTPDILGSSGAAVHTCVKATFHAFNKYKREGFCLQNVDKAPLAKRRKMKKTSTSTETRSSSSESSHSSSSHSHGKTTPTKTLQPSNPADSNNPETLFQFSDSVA
Chain of Cyclin-dependent kinase 5/CDK5 activator 1 (Homo sapiens) (Q00535 whole entry): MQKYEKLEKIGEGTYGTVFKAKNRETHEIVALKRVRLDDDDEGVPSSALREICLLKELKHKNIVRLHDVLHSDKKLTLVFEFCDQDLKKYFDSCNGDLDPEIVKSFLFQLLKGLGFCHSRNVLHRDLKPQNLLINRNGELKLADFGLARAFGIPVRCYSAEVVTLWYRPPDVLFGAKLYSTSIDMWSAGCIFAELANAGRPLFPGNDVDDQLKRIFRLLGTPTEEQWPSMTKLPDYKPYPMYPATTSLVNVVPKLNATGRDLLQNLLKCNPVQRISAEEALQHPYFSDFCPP
Chain of Cyclin-dependent kinase 5/CDK5 activator 1 (Homo sapiens) (Q15078 99-307 partner limits assumed): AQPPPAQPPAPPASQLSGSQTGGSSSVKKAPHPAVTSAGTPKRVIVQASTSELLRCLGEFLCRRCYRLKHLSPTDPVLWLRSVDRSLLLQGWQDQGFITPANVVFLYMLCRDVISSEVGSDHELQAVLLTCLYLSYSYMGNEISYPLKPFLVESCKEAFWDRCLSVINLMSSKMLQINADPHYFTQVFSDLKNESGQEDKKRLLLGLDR
Chain of Protein kinase C beta type (P05771 whole entry): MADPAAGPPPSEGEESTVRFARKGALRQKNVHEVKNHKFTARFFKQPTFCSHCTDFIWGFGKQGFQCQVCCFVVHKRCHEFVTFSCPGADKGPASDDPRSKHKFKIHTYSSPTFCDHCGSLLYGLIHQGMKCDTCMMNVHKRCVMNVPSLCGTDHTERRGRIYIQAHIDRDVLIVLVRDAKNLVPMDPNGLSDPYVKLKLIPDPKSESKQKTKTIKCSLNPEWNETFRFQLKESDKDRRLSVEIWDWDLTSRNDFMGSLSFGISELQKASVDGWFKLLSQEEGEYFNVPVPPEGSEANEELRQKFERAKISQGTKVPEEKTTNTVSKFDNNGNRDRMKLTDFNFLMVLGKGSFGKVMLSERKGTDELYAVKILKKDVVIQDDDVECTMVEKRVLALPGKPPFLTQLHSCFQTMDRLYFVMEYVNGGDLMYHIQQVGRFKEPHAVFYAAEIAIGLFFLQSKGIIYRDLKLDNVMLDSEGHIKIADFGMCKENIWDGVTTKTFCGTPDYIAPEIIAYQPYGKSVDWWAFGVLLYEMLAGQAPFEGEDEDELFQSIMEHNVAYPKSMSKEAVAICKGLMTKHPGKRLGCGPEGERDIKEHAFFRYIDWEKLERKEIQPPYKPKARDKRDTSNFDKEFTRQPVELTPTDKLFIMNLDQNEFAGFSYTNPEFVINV
Chain of Cyclin-dependent kinase 1 (P06493 whole entry): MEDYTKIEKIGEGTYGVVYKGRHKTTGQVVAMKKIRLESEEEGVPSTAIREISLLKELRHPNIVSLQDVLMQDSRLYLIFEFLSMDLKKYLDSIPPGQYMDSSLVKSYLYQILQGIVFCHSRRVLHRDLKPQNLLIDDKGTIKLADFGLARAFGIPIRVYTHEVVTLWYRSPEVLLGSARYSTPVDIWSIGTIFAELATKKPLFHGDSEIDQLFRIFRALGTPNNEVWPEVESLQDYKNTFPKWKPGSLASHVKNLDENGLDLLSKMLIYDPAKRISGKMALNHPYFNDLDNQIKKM
Chain of MAP kinase-activated protein kinase 5 (Homo sapiens) (Q8IW41 whole entry): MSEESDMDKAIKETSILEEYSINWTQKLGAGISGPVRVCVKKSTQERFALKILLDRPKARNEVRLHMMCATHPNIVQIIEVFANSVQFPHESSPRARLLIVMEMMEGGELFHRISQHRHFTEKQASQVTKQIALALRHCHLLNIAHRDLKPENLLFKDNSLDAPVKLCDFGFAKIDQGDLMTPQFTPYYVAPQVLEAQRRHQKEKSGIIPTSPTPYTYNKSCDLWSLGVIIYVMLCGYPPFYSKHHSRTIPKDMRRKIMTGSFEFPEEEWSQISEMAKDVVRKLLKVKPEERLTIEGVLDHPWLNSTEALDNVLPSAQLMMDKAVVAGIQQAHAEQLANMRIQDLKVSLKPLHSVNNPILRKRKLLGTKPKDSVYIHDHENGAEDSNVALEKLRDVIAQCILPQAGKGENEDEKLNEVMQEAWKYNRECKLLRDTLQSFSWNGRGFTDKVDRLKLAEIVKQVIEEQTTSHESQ
Chain of Ribosomal protein S6 kinase alpha-3 (Homo sapiens) (P51812 whole entry): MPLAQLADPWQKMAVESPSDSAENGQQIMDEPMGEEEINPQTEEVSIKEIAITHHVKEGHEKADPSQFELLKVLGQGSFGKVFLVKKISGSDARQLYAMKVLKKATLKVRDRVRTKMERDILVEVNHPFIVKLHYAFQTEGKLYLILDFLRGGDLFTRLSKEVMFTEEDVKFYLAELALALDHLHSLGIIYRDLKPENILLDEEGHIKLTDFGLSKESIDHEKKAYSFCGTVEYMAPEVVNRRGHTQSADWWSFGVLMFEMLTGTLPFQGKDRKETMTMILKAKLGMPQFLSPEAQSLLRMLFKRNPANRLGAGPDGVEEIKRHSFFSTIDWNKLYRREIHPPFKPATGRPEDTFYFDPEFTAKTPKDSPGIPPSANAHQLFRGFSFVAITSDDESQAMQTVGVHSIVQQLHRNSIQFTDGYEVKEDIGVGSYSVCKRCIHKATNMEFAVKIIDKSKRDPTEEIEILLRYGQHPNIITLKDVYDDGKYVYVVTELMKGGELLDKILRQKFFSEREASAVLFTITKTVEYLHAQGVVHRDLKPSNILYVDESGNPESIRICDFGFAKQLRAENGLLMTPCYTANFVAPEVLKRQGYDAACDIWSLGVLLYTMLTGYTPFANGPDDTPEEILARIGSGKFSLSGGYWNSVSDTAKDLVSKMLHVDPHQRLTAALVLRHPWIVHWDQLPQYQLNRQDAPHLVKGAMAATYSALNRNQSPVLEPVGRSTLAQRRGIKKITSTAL
Chain of Serine/threonine-protein kinase N2 (Homo sapiens) (Q16513 whole entry, looked up): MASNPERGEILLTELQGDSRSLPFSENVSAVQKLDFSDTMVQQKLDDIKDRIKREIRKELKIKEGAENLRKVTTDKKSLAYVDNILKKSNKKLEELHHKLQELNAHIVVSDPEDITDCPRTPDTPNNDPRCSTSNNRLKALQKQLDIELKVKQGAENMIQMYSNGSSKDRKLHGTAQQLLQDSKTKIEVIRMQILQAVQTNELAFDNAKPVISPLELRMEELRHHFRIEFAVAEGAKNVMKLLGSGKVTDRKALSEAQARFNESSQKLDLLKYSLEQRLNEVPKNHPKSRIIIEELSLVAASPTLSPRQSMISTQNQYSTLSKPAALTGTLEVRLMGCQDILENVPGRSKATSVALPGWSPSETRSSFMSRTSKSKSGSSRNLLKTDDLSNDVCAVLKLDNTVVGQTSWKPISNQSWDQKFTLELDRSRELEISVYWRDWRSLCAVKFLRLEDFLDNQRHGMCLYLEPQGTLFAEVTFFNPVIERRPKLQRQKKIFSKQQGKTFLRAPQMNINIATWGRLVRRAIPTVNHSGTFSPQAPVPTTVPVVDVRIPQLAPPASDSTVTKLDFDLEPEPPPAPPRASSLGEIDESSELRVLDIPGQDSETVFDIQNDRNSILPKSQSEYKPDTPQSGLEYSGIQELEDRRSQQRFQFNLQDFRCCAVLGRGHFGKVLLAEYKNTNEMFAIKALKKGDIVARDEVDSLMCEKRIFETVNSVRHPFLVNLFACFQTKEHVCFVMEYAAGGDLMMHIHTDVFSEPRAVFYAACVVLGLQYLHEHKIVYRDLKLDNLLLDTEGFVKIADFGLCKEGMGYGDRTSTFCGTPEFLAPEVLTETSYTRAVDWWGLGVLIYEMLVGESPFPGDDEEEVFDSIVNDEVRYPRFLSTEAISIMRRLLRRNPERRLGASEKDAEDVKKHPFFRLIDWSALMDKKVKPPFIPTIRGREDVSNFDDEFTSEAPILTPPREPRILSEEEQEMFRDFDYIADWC
Chain of Mitogen-activated protein kinase 9 (Homo sapiens) (P45984 whole entry, looked up): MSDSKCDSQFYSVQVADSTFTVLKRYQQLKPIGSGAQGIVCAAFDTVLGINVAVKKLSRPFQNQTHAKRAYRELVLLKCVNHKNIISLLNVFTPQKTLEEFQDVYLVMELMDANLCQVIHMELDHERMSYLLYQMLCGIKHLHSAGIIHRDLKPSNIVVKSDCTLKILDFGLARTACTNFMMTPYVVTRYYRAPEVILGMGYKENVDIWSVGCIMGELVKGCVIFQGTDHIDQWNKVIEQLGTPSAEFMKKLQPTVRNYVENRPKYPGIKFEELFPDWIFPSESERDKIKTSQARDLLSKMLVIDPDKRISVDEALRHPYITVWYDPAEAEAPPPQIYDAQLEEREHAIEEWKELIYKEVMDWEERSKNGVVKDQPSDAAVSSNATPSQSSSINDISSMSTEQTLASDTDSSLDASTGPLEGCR

Row | IC50 [1] [µM] | Activity [2] [%] | IC50 [3] [µM] | IC50 [4] [µM] | Activity [6] [%] | Activity [8] [%] | Activity [9] [%] | Activity [10] [%] | Activity [12] [%] | IC50 [14] [µM] | Activity [15] [%] | Activity [16] [%] | Activity [17] [%] | Activity [18] [%] | IC50 [19] [µM] | Activity [20] [%] | SMILES | further results
1 | > 10 | 102 | > 10 | > 10 | 97 | 94 | 92 | 97 | 105 | > 10 | 86 | 96 | 89 | 95 | > 10 | 101 | O=C1NC(=O)C2=C1c1cn(c3ncccc13)CCOCCOCCOCCOCCn1cc2c2cccnc21 | Activity [5]: 104%; Of control [7]: 63%; Activity [11]: 98%; Activity [13]: 92%
2 | > 10 | 88 | > 10 | 1.16 | 76 | 88 | 99 | 107 | 82 | > 10 | 84 | 77 | 61 | 92 | > 10 | 97 | O=C1NC(=O)C2=C1c1cn(c3ncccc13)CCOCCOCCOCCn1cc2c2cccnc21 | Activity [21]: 106%; Activity [22]: 78%; Activity [23]: 21%; Activity [24]: 92%
